pIC50: −log10 of the molar value.
How the values were obtained:
[1] = target: Breakpoint cluster region protein/Tyrosine-protein kinase ABL1 (Homo sapiens, UniProt P00519+P11274); experiment: Antiproliferative activity against human K562 cell line expressing Bcr-Abl
Outline: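 Cell growth inhibition measured by counting cells with an automatic cell counter in sensitive HL60, MDR HL60R and Bcr-Abl-expressing K562 cells. IC50 is the concentration inhibiting 50% of cell growth.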

[2] = Antiproliferative activity against MDR human HL60R cell line

Sequence of Breakpoint cluster region protein/Tyrosine-protein kinase ABL1 (P00519 whole entry): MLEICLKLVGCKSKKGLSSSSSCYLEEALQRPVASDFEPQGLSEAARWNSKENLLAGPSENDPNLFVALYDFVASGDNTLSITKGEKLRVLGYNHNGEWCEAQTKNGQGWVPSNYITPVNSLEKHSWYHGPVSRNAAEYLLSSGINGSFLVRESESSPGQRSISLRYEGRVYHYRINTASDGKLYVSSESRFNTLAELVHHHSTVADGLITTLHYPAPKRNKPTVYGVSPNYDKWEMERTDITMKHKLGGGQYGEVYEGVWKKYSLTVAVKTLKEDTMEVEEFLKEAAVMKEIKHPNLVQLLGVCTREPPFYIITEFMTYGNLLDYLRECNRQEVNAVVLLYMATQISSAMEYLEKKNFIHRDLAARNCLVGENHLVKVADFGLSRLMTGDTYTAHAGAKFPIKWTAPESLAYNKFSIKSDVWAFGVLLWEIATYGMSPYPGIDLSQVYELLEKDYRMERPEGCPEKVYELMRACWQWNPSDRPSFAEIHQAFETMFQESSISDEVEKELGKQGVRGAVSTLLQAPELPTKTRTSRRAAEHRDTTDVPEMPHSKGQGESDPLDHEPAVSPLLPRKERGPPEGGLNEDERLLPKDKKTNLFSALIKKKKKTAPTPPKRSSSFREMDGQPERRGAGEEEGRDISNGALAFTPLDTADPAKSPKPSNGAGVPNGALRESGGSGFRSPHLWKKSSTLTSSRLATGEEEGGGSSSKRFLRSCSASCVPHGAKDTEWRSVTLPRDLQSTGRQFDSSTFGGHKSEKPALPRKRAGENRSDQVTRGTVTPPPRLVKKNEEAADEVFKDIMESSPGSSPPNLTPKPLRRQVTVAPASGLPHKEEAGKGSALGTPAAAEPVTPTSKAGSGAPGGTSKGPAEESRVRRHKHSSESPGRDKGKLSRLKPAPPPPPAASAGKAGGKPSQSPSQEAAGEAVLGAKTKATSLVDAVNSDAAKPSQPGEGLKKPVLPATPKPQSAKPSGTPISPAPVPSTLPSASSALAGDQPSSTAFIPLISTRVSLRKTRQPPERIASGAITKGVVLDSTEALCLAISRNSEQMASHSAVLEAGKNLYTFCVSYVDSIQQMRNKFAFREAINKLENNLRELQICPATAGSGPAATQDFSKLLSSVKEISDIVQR
Sequence of Breakpoint cluster region protein/Tyrosine-protein kinase ABL1 (P11274 whole entry): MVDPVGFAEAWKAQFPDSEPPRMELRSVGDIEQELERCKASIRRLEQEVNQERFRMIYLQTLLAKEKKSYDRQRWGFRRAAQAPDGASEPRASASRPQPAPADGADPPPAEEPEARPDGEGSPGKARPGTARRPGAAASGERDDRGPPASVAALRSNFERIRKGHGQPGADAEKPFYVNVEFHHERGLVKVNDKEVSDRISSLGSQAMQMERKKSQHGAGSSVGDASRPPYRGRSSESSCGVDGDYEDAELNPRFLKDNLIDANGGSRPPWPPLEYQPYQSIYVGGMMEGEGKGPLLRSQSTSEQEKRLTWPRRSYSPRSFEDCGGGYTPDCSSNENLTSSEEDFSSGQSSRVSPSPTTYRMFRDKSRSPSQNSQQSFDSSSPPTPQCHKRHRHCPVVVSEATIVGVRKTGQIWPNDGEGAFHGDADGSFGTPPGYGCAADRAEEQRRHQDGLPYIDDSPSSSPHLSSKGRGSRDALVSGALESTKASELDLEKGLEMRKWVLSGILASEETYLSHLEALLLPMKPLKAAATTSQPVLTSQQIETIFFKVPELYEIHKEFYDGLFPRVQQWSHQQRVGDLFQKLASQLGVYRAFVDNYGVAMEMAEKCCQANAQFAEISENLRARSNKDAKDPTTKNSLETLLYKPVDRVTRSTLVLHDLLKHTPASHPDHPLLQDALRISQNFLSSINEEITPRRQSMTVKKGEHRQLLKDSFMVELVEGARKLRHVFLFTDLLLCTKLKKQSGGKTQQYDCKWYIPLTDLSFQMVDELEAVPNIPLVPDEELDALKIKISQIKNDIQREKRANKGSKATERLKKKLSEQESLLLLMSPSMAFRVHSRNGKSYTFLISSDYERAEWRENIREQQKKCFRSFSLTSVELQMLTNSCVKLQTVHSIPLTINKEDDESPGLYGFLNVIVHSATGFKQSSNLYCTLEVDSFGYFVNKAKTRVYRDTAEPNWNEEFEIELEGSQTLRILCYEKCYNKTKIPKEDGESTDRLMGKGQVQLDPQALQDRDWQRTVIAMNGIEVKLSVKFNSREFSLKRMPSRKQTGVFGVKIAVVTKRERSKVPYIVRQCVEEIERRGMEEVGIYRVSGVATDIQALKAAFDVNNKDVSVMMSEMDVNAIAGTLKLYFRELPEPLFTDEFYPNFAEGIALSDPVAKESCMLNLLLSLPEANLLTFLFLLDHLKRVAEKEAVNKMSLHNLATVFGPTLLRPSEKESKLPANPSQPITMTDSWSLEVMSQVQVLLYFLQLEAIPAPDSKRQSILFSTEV

Row | pIC50 [1] | Structure (SMILES) | pIC50 [2]
1 | < 4.00 | COc1cc(/C=C/c2cc(C(C)(C)C)c(O)c(C(C)(C)C)c2)cc(OC)c1 [2,6-di-tert-butyl-4-[(E)-2-(3,5-dimethoxy-phenyl)-vinyl]-phenol] | 
2 | 4.70 | Oc1cc(O)cc(-c2ccc3cc(O)ccc3c2)c1 [5-(6-hydroxy-naphtalen-2-yl)-benzene-1,3-diol] | 
3 | < 4.00 | COc1cc(OC)cc(-c2ccc3cc(OC)ccc3c2)c1 [2-(3,5-Dimethoxy-phenyl)-6-methoxy-naphthalene] | < 4.00
4 | 5.10 | Oc1ccc(-c2ccccc2-c2cc(O)cc(O)c2)cc1 [[1,1';2',1'']-terphenyl-4,3'',5''-triol] | 4.92
5 | 4.70 | Oc1ccc(-c2ccc(-c3cc(O)cc(O)c3)cc2)cc1 [[1,1';4',1'']-terphenyl-4,3'',5''-triol] | 4.64
6 | 4.85 | COc1cc(OC)cc(-c2cccc(-c3ccc(O)cc3)c2)c1 [3'',5''-dimethoxy-[1,1';3',1'']-terphenyl-4-ol] | 4.70
7 | 4.70 | Oc1ccc(-c2cccc(-c3cc(O)cc(O)c3)c2)cc1 [[1,1';3',1'']-terphenyl-4,3'',5''-triol] | 4.24
8 | < 4.00 | COc1ccc(-c2ccc(-c3cc(OC)cc(OC)c3)cc2)cc1 [4,3'',5''-trimethoxy-[1,1';4',1'']-terphenyl] | < 4.00
9 | 4.64 | COc1cc(/C=C/c2cc(OC)c(O)c(OC)c2)cc(OC)c1 [4-[(E)-2-(3,5-dimethoxy-phenyl)-vinyl]-2,6-dimethoxy-phenol] | < 4.00
10 | 5.00 | COc1ccc(-c2cccc(-c3cc(OC)cc(OC)c3)c2)cc1 [4,3'',5''-trimethoxy-[1,1';3',1'']-terphenyl] | 4.10
11 | 4.85 | COc1cc(OC)cc(-c2ccccc2-c2ccc(O)cc2)c1 [3'',5''-dimethoxy-[1,1';2',1'']-terphenyl-4-ol] | 4.55
12 | 5.00 | COc1cc(/C=C/c2ccc(O)cc2)cc(OC)c1 [4-[2-(3,5-Dimethoxy-phenyl)-vinyl]-phenol] | 4.38
13 | 5.10 | COc1cc(/C=C/c2cccc(OC)c2O)cc(OC)c1 [2-[(E)-2-(3,5-dimethoxyphenyl)vinyl]-6-methoxyphenol] | 
14 | 4.38 | COc1cc(OC)cc(-c2ccc3cc(O)ccc3c2)c1 [6-(3,5-dimethoxy-phenyl)-naphthalen-2-ol] | 4.80
15 | 4.62 | COc1cc(/C=C/c2ccccc2O)cc(OC)c1 [2-[(E)-2-(3,5-dimethoxy-phenyl)-vinyl]-phenol] | 4.17
16 | 4.59 | COc1cc(/C=C/c2cccc(O)c2)cc(OC)c1 [3-[(E)-2-(3,5-Dimethoxy-phenyl)-vinyl]-phenol] | < 4.00
17 | 5.22 | COc1ccc(-c2ccccc2-c2cc(OC)cc(OC)c2)cc1 [4,3'',5''-trimethoxy-[1,1';2',1'']-terphenyl] | 
18 | 4.55 | Oc1ccc(/C=C/c2cc(O)cc(O)c2)cc1 [5-[(E)-2-(4-hydroxyphenyl)ethenyl]benzene-1,3-diol] | 4.22
19 | 4.80 | COc1cc(/C=C/c2cc(Cl)ccc2O)cc(OC)c1 [4-chloro-2-[(E)-2-(3,5-dimethoxy-phenyl)-vinyl]-phenol] | 
20 | 4.46 | COc1cc(OC)cc(-c2ccc(-c3ccc(O)cc3)cc2)c1 [3'',5''-dimethoxy-[1,1';4,1'']-terphenyl-4-ol] | 4.64

Row | Structure (SMILES) | pIC50 [1] | pIC50 [2]
21 | COc1ccc(/C=C/c2cc(OC)cc(OC)c2)cc1 | 5.00 | 

From BindingDB's records for doi:10.1021/jm060253o (University of Bologna, 2006)
